The target in data set [1] is T1, 3-phosphoinositide-dependent protein kinase 1 (Homo sapiens, UniProt O15530).
T1 sequence (O15530 whole entry): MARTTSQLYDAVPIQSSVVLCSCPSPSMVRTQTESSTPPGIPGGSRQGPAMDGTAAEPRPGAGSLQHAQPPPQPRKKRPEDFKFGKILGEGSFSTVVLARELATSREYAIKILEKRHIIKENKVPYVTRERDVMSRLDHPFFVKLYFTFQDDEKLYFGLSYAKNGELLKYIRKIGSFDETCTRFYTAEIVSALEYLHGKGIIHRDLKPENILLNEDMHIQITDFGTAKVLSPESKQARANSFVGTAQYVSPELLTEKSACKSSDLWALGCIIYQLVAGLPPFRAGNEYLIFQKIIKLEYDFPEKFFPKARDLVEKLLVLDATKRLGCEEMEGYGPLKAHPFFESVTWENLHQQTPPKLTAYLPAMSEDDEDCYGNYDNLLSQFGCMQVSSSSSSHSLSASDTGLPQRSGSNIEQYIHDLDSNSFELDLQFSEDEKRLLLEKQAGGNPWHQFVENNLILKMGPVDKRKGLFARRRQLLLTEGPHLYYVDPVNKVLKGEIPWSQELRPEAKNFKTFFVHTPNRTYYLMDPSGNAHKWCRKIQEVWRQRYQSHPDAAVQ
Description: Binding affinity to PDK1.

Data set [2] concerns the target T2, 3-phosphoinositide-dependent protein kinase 1 (Homo sapiens) (UniProt O15530).
T2 sequence (whole entry): T1 sequence (O15530 whole entry)
As to the kind of experiment: Increase in thermal stability of PDK1 assessed as concentration required to increase 1.5 degC thermal stability by differential scanning fluorimetry. In a few lines:
(§1)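 PDK1 (1 μM) in 10 mM HEPES pH 7.5, 150 mM NaCl, 1 mM DTT and 1/1000 SYPRO Orange, with ligand at 1% final DMSO, was heated from 25–70 °C in 0.3 °C steps. Tm came from a Boltzmann fit, and ΔTm is relative to DMSO control, each point from duplicates. EC50 was fitted from ΔTm versus concentration, along with the concentration giving a 1.5 °C shift.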

In data set [3] the target is T1, 3-phosphoinositide-dependent protein kinase 1. As to the kind of experiment: Increase in thermal stability of PDK1 by differential scanning fluorimetry. In a few lines:
as §1
On the technique in general: In DSF a fluorescence change marks the thermal transition of the protein.

Data set [4] has as its target T2, 3-phosphoinositide-dependent protein kinase 1 (Homo sapiens). As to the kind of experiment: Activation of PDK1 using KTFCGTPEYLAPEVRR as substrate and [gamma32P]-ATP/Mg2+ by phosphor imaging analysis relative to control. In outline:
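Radioactive kinase assay with 0.25 μM PDK1 and [γ32P]ATP. Phosphorylated peptide was captured on P81 phosphocellulose paper and detected by phosphorimaging. Activation is expressed relative to DMSO control (=100%). AC50 is the concentration giving half-maximal activation. Values are the mean of at least two independent experiments.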

The target is the same in data set [5]. Description: Increase in thermal stability of PDK1 by differential scanning fluorimetry relative to control. In a few lines:
as §1

A short description of data set [6]: Activation of PKA at 2 uM relative to control.
For data set [7], the target named is RAC-alpha serine/threonine-protein kinase (Homo sapiens) (UniProt P31749). Description: Activation of PKBalpha at 50 uM relative to control.
Data set [8] is described as follows: Activation of RSK at 2 uM relative to control.
The target in data set [9] is Serine/threonine-protein kinase N2 (Homo sapiens) (UniProt Q16513). As to the kind of experiment: Activation of PRK2 at 2 uM relative to control.
Data set [10] addresses Ribosomal protein S6 kinase beta-1 (Homo sapiens) (UniProt P23443). As to the kind of experiment: Activation of S6K1 at 50 uM relative to control.
The target in data set [11] is T3, Protein kinase C zeta type (Homo sapiens) (UniProt Q05513).
T3 sequence (whole entry): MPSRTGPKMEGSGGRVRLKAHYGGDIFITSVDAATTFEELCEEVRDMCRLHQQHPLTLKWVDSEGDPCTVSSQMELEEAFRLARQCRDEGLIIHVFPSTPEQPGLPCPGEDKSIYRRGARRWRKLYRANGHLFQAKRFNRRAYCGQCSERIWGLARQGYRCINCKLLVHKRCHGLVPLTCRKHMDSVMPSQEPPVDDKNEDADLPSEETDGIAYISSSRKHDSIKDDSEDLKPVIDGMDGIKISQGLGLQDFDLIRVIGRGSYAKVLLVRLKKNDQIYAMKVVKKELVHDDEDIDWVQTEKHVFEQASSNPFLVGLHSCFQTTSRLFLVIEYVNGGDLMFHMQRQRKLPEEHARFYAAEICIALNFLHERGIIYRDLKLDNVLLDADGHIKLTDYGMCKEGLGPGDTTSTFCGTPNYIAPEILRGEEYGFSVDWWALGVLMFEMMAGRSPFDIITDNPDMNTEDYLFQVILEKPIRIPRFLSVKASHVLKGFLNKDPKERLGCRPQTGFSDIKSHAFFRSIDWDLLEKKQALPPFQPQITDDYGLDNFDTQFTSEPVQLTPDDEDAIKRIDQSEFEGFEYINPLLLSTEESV
As to the kind of experiment: Activation of PKCzeta at 2 uM relative to control.

In data set [12] the target is T4, Serine/threonine-protein kinase Sgk1 (Homo sapiens) (UniProt O00141).
T4 sequence (whole entry): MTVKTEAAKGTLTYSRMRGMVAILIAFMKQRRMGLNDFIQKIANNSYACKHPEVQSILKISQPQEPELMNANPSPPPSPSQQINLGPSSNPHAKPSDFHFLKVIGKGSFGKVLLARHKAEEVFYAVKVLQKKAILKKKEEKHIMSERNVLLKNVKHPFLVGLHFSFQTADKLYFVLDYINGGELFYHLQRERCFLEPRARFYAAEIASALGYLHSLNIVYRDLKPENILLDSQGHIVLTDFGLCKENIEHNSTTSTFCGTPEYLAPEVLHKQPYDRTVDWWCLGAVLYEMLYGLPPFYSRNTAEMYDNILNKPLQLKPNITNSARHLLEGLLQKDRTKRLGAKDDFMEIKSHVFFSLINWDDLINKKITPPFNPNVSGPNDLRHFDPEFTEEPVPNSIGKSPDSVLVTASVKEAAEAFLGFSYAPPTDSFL
Description: Activation of SGK at 2 uM relative to control.

Data set [13] in a line: Activation of MSK at 50 uM relative to control.
Data set [14] in a line: Activation of MSK at 2 uM relative to control.
Data set [15] has as its target Serine/threonine-protein kinase N2 (Homo sapiens) (UniProt Q16513). Description: Activation of PRK2 at 50 uM relative to control.
Data set [16] concerns the target T4, Serine/threonine-protein kinase Sgk1 (Homo sapiens). As to the kind of experiment: Activation of SGK at 50 uM relative to control.
Data set [17] is described as follows: Activation of PKA at 50 uM relative to control.
In data set [18] the target is Ribosomal protein S6 kinase beta-1 (Homo sapiens) (UniProt P23443). Description: Activation of S6K1 at 2 uM relative to control.
Data set [19] in a line: Activation of RSK at 50 uM relative to control.
In data set [20] the target is T3, Protein kinase C zeta type (Homo sapiens). As to the kind of experiment: Activation of PKCzeta at 50 uM relative to control.
Data set [21] concerns the target RAC-alpha serine/threonine-protein kinase (Homo sapiens) (UniProt P31749). As to the kind of experiment: Activation of PKBalpha at 2 uM relative to control.
The target in data set [22] is T2, 3-phosphoinositide-dependent protein kinase 1 (Homo sapiens). Description: Activation of PDK1 in IGF-I-stimulated HEK293 cells assessed as decrease of phosphorylation of S6K activation loop at 50 uM after 2 hrs by Western blot analysis. It is filed as cell-based. In a few lines:
(§2)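 HEK293 cells in DMEM with 10% FBS were serum-starved 24 h, then given 50 μM compound or DMSO for 2 h and stimulated with IGF-I (10 ng/mL) for 20 min. For S6K and PKCζ, cells were first transiently transfected with GST-fusions of full-length S6K[T412E] and PKCζ (PEI). These proteins were pulled down on glutathione sepharose and immunoblotted for activation-loop phosphorylation (S6K Thr229, PKCζ Thr410), normalized to anti-GST. For PKB, untransfected cell lysates were immunoblotted with phospho-specific antibodies.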
Background: A western blot detects proteins with antibodies after separation by electrophoresis.

Data set [23] deals with L6. Description: Cellular uptake in rat L6 cells at 20 uM after 5 mins by mass spectroscopy analysis. The note with it: l6, 5 min. It is filed as ADME, cell-based. In a few lines:
(§3)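 Confluent rat L6 cells in serum-free DMEM were exposed to 20 μM ester prodrug for 5–90 min. Cells were then washed with cold PBS, trypsinized and counted. Carbamazepine was added as internal standard, and samples were acidified with HCl and extracted with ethyl acetate. Prodrug and free dicarboxylic acid were quantified by HPLC-MS/MS on a C18 column with TFA-containing gradients. DMSO-treated cells served as control.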

Data set [24] deals with L6. As to the kind of experiment: Prodrug conversion in rat L6 cells assessed as production of 2-(3-Oxo-1-phenyl-3-(4-(trifluoromethyl)phenyl)propyl)malonic acid level in cytoplasm at 20 uM […] by HPLC analysis. It is filed as ADME, cell-based. The conditions noted are these: l6, 20 µM.
The subject of data set [25] is L6. As to the kind of experiment: Prodrug conversion in rat L6 cells assessed as reduction half life of prodrug at 20 uM […] by mass spectroscopy analysis. It is filed as ADME, cell-based. The note with it: l6, 20 µM.
The test system of data set [26] is L6. As to the kind of experiment: Prodrug conversion in rat L6 cells assessed as prodrug degradation at 20 uM after 1 hr by mass spectroscopy analysis. It is filed as ADME, cell-based. The note with it: l6, 1 h.
Data set [27] concerns L6. Description: Prodrug conversion in rat L6 cells assessed as production of 2-(3-Oxo-1-phenyl-3-(4-(trifluoromethyl)phenyl)propyl)malonic acid level at 20 uM after 1 hr by mass spectroscopy analysis. Format: ADME, cell-based. The note with it: l6, 1 h. In outline:
as §3

The target in data set [28] is T2, 3-phosphoinositide-dependent protein kinase 1 (Homo sapiens). As to the kind of experiment: Activation of PDK1 in IGF-I-stimulated HEK293 cells assessed as decrease of phosphorylation of PKB T-loop at 50 uM after 2 hrs by Western blot analysis. Format: cell-based. In a few lines: as §2
Data set [29] concerns L6. As to the kind of experiment: Prodrug conversion in rat L6 cells assessed as production of 2-(3-Oxo-1-phenyl-3-(4-(trifluoromethyl)phenyl)propyl)malonic acid level in cytoplasm at 20 uM […] by mass spectroscopy analysis relative to control. It is filed as ADME, cell-based. The note with it: l6, 20 µM.
Data set [30] in a line: Hydrolysis half life of the compound. Format: physicochemical. In a few lines:
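Chemical stability of the ester prodrug was measured in cell-free medium at 37 °C, giving the half-life of spontaneous hydrolysis.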

In data set [31] the target is T2, 3-phosphoinositide-dependent protein kinase 1 (Homo sapiens). Description: Activation of PDK1 in IGF-I-stimulated HEK293 cells assessed as decrease of phosphorylation of PKCzeta at Thr410 at 50 uM after 2 hrs by Western blot analysis. It is filed as cell-based. In outline: as §2
Data set [32] has as its system L6. As to the kind of experiment: Cellular uptake in rat L6 cells at 20 uM up to 100 mins by mass spectroscopy analysis. It is filed as ADME, cell-based. The conditions noted are these: l6, 100 min.

Active and inactive are the calls of the source. The rule behind the calls is not given here.

Sequence of RAC-alpha serine/threonine-protein kinase (Homo sapiens) (P31749 whole entry): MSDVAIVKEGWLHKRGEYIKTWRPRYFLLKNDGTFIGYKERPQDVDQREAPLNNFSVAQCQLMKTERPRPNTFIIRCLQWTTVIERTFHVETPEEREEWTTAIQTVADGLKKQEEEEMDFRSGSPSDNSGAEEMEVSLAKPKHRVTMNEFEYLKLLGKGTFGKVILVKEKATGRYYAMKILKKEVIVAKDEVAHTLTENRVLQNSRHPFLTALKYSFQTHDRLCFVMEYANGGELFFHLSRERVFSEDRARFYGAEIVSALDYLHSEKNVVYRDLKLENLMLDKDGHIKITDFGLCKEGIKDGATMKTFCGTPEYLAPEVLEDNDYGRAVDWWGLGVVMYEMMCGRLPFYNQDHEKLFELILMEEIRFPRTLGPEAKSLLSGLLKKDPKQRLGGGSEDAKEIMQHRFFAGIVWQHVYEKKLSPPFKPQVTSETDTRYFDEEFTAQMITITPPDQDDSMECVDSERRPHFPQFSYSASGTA
Sequence of Ribosomal protein S6 kinase beta-1 (Homo sapiens) (P23443 whole entry, looked up): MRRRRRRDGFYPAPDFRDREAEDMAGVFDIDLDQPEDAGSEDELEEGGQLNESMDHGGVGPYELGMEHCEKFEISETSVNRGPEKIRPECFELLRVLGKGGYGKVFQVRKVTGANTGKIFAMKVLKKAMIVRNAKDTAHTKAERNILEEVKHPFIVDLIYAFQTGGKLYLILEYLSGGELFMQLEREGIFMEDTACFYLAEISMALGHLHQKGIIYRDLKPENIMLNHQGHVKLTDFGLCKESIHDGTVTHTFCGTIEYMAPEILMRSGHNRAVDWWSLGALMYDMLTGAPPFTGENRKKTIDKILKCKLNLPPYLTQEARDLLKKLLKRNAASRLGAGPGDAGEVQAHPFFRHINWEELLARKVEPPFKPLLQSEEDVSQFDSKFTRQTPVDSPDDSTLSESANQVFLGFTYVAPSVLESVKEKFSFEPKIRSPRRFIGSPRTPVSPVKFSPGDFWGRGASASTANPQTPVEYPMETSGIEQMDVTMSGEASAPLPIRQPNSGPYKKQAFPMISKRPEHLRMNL
Sequence of Serine/threonine-protein kinase N2 (Homo sapiens) (Q16513 whole entry, looked up): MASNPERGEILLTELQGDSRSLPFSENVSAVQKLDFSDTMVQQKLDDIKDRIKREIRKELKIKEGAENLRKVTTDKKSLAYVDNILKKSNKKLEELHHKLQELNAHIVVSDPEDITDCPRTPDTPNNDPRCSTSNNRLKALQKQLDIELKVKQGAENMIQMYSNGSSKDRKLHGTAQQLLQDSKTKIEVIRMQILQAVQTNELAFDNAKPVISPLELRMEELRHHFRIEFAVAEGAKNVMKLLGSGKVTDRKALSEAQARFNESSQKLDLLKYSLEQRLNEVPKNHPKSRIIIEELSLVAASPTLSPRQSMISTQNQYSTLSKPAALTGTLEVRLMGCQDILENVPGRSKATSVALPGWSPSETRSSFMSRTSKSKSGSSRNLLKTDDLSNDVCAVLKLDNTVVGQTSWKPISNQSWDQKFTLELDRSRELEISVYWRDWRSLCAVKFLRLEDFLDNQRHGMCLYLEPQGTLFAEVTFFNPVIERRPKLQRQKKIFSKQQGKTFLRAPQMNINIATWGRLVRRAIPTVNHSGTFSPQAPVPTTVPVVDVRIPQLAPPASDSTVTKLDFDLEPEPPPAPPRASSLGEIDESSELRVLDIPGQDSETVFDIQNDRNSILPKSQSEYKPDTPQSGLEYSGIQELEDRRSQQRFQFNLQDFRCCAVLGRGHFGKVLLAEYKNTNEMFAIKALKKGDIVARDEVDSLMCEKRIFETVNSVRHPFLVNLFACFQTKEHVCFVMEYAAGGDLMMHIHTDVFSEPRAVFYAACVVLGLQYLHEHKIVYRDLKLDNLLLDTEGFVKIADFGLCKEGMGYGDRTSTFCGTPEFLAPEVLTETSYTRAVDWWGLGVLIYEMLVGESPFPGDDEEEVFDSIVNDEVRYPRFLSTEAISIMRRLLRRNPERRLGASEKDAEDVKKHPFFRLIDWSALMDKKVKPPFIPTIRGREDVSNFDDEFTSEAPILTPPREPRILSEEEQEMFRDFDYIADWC

As to H-REPRILSEEEQEMFRDFDYIADWC-OH, in data set [1], the Kd (as a rule, the constant that tells how readily two partners part at equilibrium) was 0.043 µM. In addition, in [2], the Activity came out at 3.1 µM. Also, the EC50 (as a rule, the concentration at which the effect is half-maximal) in [3] is 14.2 µM. Besides, the max activation in data set [4] is 3.4. In data set [5], the ΔTm (usually the change in melting temperature against a reference sample) came to 7.3 °C.
With `O=C(CC(c1ccccc1)C(C(=O)O)C(=O)O)c1ccc(Cl)cc1` (racemic), the outcome in data set [6], in data set [7], in [8], in [9], in data set [11] and in data set [12] was inactive. Besides, the result in data set [13], in data set [14], in [15], in data set [16], in data set [17] and in data set [20] was inactive. In addition, the outcome in data set [21] was inactive. Also, the Activity was determined as 47% in data set [10], 84% in [18] and 160% in data set [19]. In [4], this compound had a max activation of 4.
In the case of `CC(=O)OCOC(=O)C(C(=O)OCOC(C)=O)C(CC(=O)c1ccc(C(F)(F)F)cc1)c1ccccc1` (stereo not given), in data set [22], the outcome was Active. Besides, in the data set on L6 [23], the Drug uptake entry is reported as “Active”. Besides, the Drug metabolism result in the data set with L6 [24] was “Active”; in the data set on L6 [26] it was > 90%; with L6 [27], 80 µM. Also, in the data set with L6 [25], the t1/2 was determined as 4.3 min. Also, the result in data set [28] and in data set [31] was inactive. Further, the “fold change (FC)” value with L6 [29] was determined as 67. Also, the half-life (as a rule, the time in which the quantity being followed falls by half) in data set [30] was 4.8 h.
Take `O=C(CC(c1ccccc1)C(C(=O)O)C(=O)O)c1ccc(C(F)(F)F)cc1` (racemic): the outcome in data set [6], in data set [7], in data set [8], in data set [9], in data set [11] and in data set [12] was inactive. The outcome in data set [13], in data set [14], in data set [15], in [16], in [20] and in [21] was inactive. The Activity in data set [10] came to 46%; in [2] it was 67.6 µM; in data set [17], 80%; in [18] it was 82%; in data set [19], 140%. The same compound yielded an EC50 in [3] of 85.8 µM. Further, the Drug uptake result in the data set with L6 [32] is “Not Active”. Further, the max activation in data set [4] was determined as 5.5. The ΔTm in data set [5] was determined as 3.9 °C.
Consider `O=C(O)/C=C(/CCc1ccc(Cl)cc1)c1ccccc1`, for which the result in [6], in data set [7], in data set [9], in data set [11], in [12] and in data set [15] was inactive. The outcome in [16], in data set [18], in data set [20] and in data set [21] was inactive. Further, the results for the Activity in [10] and in data set [17] were 84% and 74%, respectively.
